In ChEMBL document CHEMBL3616442, “Unconventional Knoevenagel-type indoles: Synthesis and cell-based studies for the identification of pro-apoptotic agents” (Eur J Med Chem, 2015):

What was measured:
OVCAR-3 = test: Growth inhibition of human OVCAR3 cells after 48 hrs by sulforhodamine B assay; type: functional; conditions: OVCAR-3, 48 h
Procedure, shortened: (§1)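 NCI 60-cell-line screen. Compounds tested at five 10-fold dilutions from 10^-4 to 10^-8 M. Cells exposed for the last 48 h of a 72 h incubation, growth estimated by sulforhodamine B protein assay. GI50 is the concentration giving 50% growth inhibition. Values beyond the tested range are expressed as greater or lesser than the extreme concentration.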

SK-MEL-2 = test: Growth inhibition of human SK-MEL-2 cells after 48 hrs by sulforhodamine B assay; type: functional; conditions: SK-MEL-2, 48 h
[1] = Growth inhibition of human SF295 cells after 48 hrs by sulforhodamine B assay; type: functional; conditions: SF-295, 48 h
M14 = test: Growth inhibition of human M14 cells after 48 hrs by sulforhodamine B assay; type: functional; conditions: M14, 48 h; procedure, shortened: as §1
[2] = Growth inhibition of human SF539 cells after 48 hrs by sulforhodamine B assay; type: functional; conditions: SF-539, 48 h
NCI-H23 = test: Growth inhibition of human NCI-H23 cells after 48 hrs by sulforhodamine B assay; type: functional; conditions: NCI-H23, 48 h; procedure, shortened: as §1
PC-3 = test: Growth inhibition of human PC3 cells after 48 hrs by sulforhodamine B assay; type: functional; conditions: PC-3, 48 h
SK-MEL-28 = test: Growth inhibition of human SK-MEL-28 cells after 48 hrs by sulforhodamine B assay; type: functional; conditions: SK-MEL-28, 48 h
[3] = Growth inhibition of human BT549 cells after 48 hrs by sulforhodamine B assay; type: functional; conditions: BT-549, 48 h; procedure, shortened: as §1
Malme-3M = test: Growth inhibition of human MALME-3M cells after 48 hrs by sulforhodamine B assay; type: functional; procedure, shortened: as §1
MT4 = test: Antiproliferative activity against human MT4 cells after 96 hrs by MTT assay; type: functional, cell-based; conditions: MT4, 96 h
Procedure, shortened: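 Exponentially growing MT-4 cells (CD4+ human T-cells carrying integrated HTLV-1 genome), seeded at 1×10^5 cells/mL in RPMI-1640 with 10% FCS and antibiotics. Serial dilutions of compound (DMSO stock 100 mM, diluted in medium), 37 °C, 5% CO₂, 96 h. Viability read by MTT. 50% inhibition versus untreated controls by linear regression. Mean ± SD of three independent determinations.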

[4] = Growth inhibition of human HCC2998 cells after 48 hrs by sulforhodamine B assay; type: functional; conditions: HCC 2998, 48 h; procedure, shortened: as §1
HOP-62 = test: Growth inhibition of human HOP62 cells after 48 hrs by sulforhodamine B assay; type: functional; conditions: HOP-62, 48 h; procedure, shortened: as §1
HT-29 = test: Growth inhibition of human HT-29 cells after 48 hrs by sulforhodamine B assay; type: functional; conditions: HT-29, 48 h; procedure, shortened: as §1
MDA-MB-231 = test: Growth inhibition of human MDA-MB-231 cells after 48 hrs by sulforhodamine B assay; type: functional; conditions: MDA-MB-231, 48 h; procedure, shortened: as §1
SN12C = test: Growth inhibition of human SN12C cells after 48 hrs by sulforhodamine B assay; type: functional
DU-145 = test: Growth inhibition of human DU145 cells after 48 hrs by sulforhodamine B assay; type: functional; conditions: DU-145, 48 h; procedure, shortened: as §1
[5] = Growth inhibition of human EKVX cells after 48 hrs by sulforhodamine B assay; type: functional; procedure, shortened: as §1
KM12 = test: Growth inhibition of human KM12 cells after 48 hrs by sulforhodamine B assay; type: functional; conditions: KM12, 48 h; procedure, shortened: as §1
[6] = Growth inhibition of human NCI-ADR-RES cells after 48 hrs by sulforhodamine B assay; type: functional; procedure, shortened: as §1
UO-31 = test: Growth inhibition of human UO31 cells after 48 hrs by sulforhodamine B assay; type: functional; conditions: UO-31, 48 h
SK-OV-3 = test: Growth inhibition of human SKOV3 cells after 48 hrs by sulforhodamine B assay; type: functional; conditions: SK-OV-3, 48 h
[7] = Growth inhibition of human Hs 578T cells after 48 hrs by sulforhodamine B assay; type: functional; procedure, shortened: as §1
HCT-15 = test: Growth inhibition of human HCT15 cells after 48 hrs by sulforhodamine B assay; type: functional; conditions: HCT-15, 48 h; procedure, shortened: as §1
T47D = test: Growth inhibition of human T47D cells after 48 hrs by sulforhodamine B assay; type: functional
MCF7 = test: Growth inhibition of human MCF7 cells after 48 hrs by sulforhodamine B assay; type: functional; conditions: MCF7, 48 h; procedure, shortened: as §1
SF-268 = test: Growth inhibition of human SF268 cells after 48 hrs by sulforhodamine B assay; type: functional; conditions: SF-268, 48 h
SNB-19 = test: Growth inhibition of human SNB19 cells after 48 hrs by sulforhodamine B assay; type: functional; conditions: SNB-19, 48 h
SR = test: Growth inhibition of human SR cells after 48 hrs by sulforhodamine B assay; type: functional
ACHN = test: Growth inhibition of human ACHN cells after 48 hrs by sulforhodamine B assay; type: functional; procedure, shortened: as §1
SNB-75 = test: Growth inhibition of human SNB75 cells after 48 hrs by sulforhodamine B assay; type: functional; conditions: SNB-75, 48 h
OVCAR-8 = test: Growth inhibition of human OVCAR8 cells after 48 hrs by sulforhodamine B assay; type: functional; conditions: OVCAR-8, 48 h
A498 = test: Growth inhibition of human A498 cells after 48 hrs by sulforhodamine B assay; type: functional; conditions: A498, 48 h; procedure, shortened: as §1
U-251 = test: Growth inhibition of human U251 cells after 48 hrs by sulforhodamine B assay; type: functional; conditions: U-251, 48 h
TK-10 = test: Growth inhibition of human TK10 cells after 48 hrs by sulforhodamine B assay; type: functional; conditions: TK-10, 48 h
OVCAR-4 = test: Growth inhibition of human OVCAR4 cells after 48 hrs by sulforhodamine B assay; type: functional; conditions: OVCAR-4, 48 h; procedure, shortened: as §1
MDA-MB-468 = test: Growth inhibition of human MDA-MB-468 cells after 48 hrs by sulforhodamine B assay; type: functional; conditions: MDA-MB-468, 48 h; procedure, shortened: as §1
NCI-H226 = test: Growth inhibition of human NCI-H226 cells after 48 hrs by sulforhodamine B assay; type: functional; conditions: NCI-H226, 48 h; procedure, shortened: as §1
IGROV-1 = test: Growth inhibition of human IGROV1 cells after 48 hrs by sulforhodamine B assay; type: functional; conditions: IGROV-1, 48 h; procedure, shortened: as §1
[8] = Growth inhibition of human MOLT4 cells after 48 hrs by sulforhodamine B assay; type: functional; conditions: MOLT-4, 48 h; procedure, shortened: as §1
NCI-H522 = test: Growth inhibition of human NCI-H522 cells after 48 hrs by sulforhodamine B assay; type: functional; conditions: NCI-H522, 48 h; procedure, shortened: as §1
HCT-116 = test: Growth inhibition of human HCT116 cells after 48 hrs by sulforhodamine B assay; type: functional; conditions: HCT-116, 48 h; procedure, shortened: as §1
[9] = Growth inhibition of human LOXIMVI cells after 48 hrs by sulforhodamine B assay; type: functional; conditions: LOX IMVI; procedure, shortened: as §1
CAKI-1 = test: Growth inhibition of human CAKI-1 cells after 48 hrs by sulforhodamine B assay; type: functional; conditions: CAKI-1, 48 h; procedure, shortened: as §1
A549 = test: Growth inhibition of human A549 cells after 48 hrs by sulforhodamine B assay; type: functional; conditions: A549, 48 h; procedure, shortened: as §1
SW-620 = test: Growth inhibition of human SW620 cells after 48 hrs by sulforhodamine B assay; type: functional; conditions: SW-620, 48 h
[10] = Growth inhibition of human RXF393 cells after 48 hrs by sulforhodamine B assay; type: functional; conditions: RXF 393, 48 h
[11] = Growth inhibition of human COLO205 cells after 48 hrs by sulforhodamine B assay; type: functional; conditions: COLO 205, 48 h; procedure, shortened: as §1
[12] = Growth inhibition of human RPMI8226 cells after 48 hrs by sulforhodamine B assay; type: functional; conditions: RPMI-8226, 48 h
NCI-H460 = test: Growth inhibition of human NCI-H460 cells after 48 hrs by sulforhodamine B assay; type: functional; conditions: NCI-H460, 48 h; procedure, shortened: as §1
MDA-MB-435 = test: Growth inhibition of human MDA-MB-435 cells after 48 hrs by sulforhodamine B assay; type: functional; conditions: MDA-MB-435, 48 h; procedure, shortened: as §1
786-0 = test: Growth inhibition of human 786-0 cells after 48 hrs by sulforhodamine B assay; type: functional; conditions: 786-0, 48 h; procedure, shortened: as §1
OVCAR-5 = test: Growth inhibition of human OVCAR5 cells after 48 hrs by sulforhodamine B assay; type: functional; conditions: OVCAR-5, 48 h
[13] = Growth inhibition of human HOP92 cells after 48 hrs by sulforhodamine B assay; type: functional; conditions: HOP-92, 48 h; procedure, shortened: as §1
UACC-257 = test: Growth inhibition of human UACC257 cells after 48 hrs by sulforhodamine B assay; type: functional; conditions: UACC-257, 48 h
NCI-H322M = test: Growth inhibition of human NCI-H322M cells after 48 hrs by sulforhodamine B assay; type: functional; procedure, shortened: as §1
UACC-62 = test: Growth inhibition of human UACC62 cells after 48 hrs by sulforhodamine B assay; type: functional; conditions: UACC-62, 48 h

GI50 (OVCAR-3): 2.7 µM
GI50 (SK-MEL-2): 10.6 µM
GI50 (NCI-H23): 4.8 µM
GI50 (PC-3): 5.6 µM
GI50 (SK-MEL-28): 5.8 µM
GI50 (HT-29): 5.2 µM
GI50 (MDA-MB-231): 2.7 µM
GI50 (DU-145): 2.9 µM
GI50 (SK-OV-3): 9.3 µM
GI50 (HCT-15): 3.1 µM
GI50 (T47D): 3.2 µM
GI50 (MCF7): 2.8 µM
GI50 (ACHN): 5.5 µM
GI50 (OVCAR-8): 3.9 µM
GI50 (U-251): 3.4 µM
GI50 (OVCAR-4): 5.7 µM
GI50 (MDA-MB-468): 6.3 µM
GI50 (NCI-H226): 4.3 µM
GI50 (NCI-H522): 3.2 µM
GI50 (HCT-116): 3.8 µM
GI50 (A549): 4.9 µM
GI50 (SW-620): 5.2 µM
GI50 (NCI-H460): 3 µM
GI50 (MDA-MB-435): 2.9 µM
GI50 (786-0): 8.2 µM
GI50 (OVCAR-5): 17.4 µM
GI50 (NCI-H322M): 8.8 µM
SMILES: COC(=O)/C(=C\c1c(C)[nH]c2ccccc12)S(=O)(=O)c1ccccc1
GI50 [1]: 3.1 µM
GI50 (M14): 4.4 µM
GI50 [2]: 3.4 µM
GI50 [3]: 5.4 µM
GI50 (Malme-3M): 7.3 µM
EC50 (MT4): 31 µM
GI50 [4]: 4.9 µM
GI50 (HOP-62): 7.7 µM
GI50 (SN12C): 2.6 µM
GI50 [5]: 5 µM
GI50 (KM12): 2.4 µM
GI50 [6]: 4.2 µM
GI50 (UO-31): 4.4 µM
GI50 [7]: 2.9 µM
GI50 (SF-268): 3.3 µM
GI50 (SNB-19): 7.6 µM
GI50 (SR): 1.1 µM
GI50 (SNB-75): 3.1 µM
GI50 (A498): 5.5 µM
GI50 (TK-10): 8.1 µM
GI50 (IGROV-1): 1.5 µM
GI50 [8]: 1.9 µM
GI50 [9]: 2 µM
GI50 (CAKI-1): 3.3 µM
GI50 [10]: 3.6 µM
GI50 [11]: 7.5 µM
GI50 [12]: 3.2 µM
GI50 [13]: 4.1 µM
GI50 (UACC-257): 7 µM
GI50 (UACC-62): 2.8 µM
